Where “and” joins values, the source holds several entries; their conditions need not be identical. Equal entries are not always repeated. Calls of active or inactive are those of the source. The calls are words filed in the database; no cut-off is given here.
What was measured:
Plenodomus lingam [1] = assay: Activity of Leptosphaeria maculans BoLm in presence of DEPC reagent relative to control
In short: (§1)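 Purified BOLm was incubated in a reaction buffer with each modifier: BUT 10 mM, EAM 2.5 mM, NAI 2.5 mM or DEPC 2.5 mM in 100 mM phosphate pH 7.5; IAA 2.5 mM in 100 mM MES pH 6.0; PMSF 2.5 mM in 100 mM phosphate pH 8.1. Residual activity was then read in the standard brassinin/PMS HPLC assay. Result is specific activity as a percentage of untreated enzyme.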

Plenodomus lingam [2] = assay: Activity of Leptosphaeria maculans BoLm in presence of WRK reagent relative to control
In short: (§2)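 Purified BOLm was treated with the carboxyl-specific reagent (WRK or EDC, 5–50 mM) in 100 mM MES pH 6.0 at 20 °C. Aliquots taken at time intervals were assayed for residual activity in the standard brassinin/PMS HPLC assay. Activity is given as a percentage of untreated enzyme. For WRK, kobs came from ln residual activity versus time, and K_I and k2 from 1/kobs versus 1/[WRK].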

Plenodomus lingam [3] = assay: Activity of Leptosphaeria maculans BoLm at 0.05 to 1.0 mM
In short: (§3)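 BOLm purified from 3-phenylindole-induced L. maculans BJ-125 liquid cultures. Assay buffer: 20 mM DEA pH 8.2, 1.0 mM DTT, 0.1% Triton X-100, with 1.0 mM PMS as electron acceptor, which is saturating. Substrate was varied over 0.05–1.0 mM for brassinin or 0.05–2.8 mM for the carbamate. Reactions ran 20 min at 20 °C and were stopped and extracted with EtOAc. Indole-3-carboxaldehyde was quantified by HPLC-DAD against calibration curves. kcat and Km were taken from saturation curves. Four independent experiments.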

Plenodomus lingam [4] = assay: Activity of Leptosphaeria maculans BoLm in presence of EAM reagent relative to control; in short: as §1
Plenodomus lingam [5] = assay: Activity of Leptosphaeria maculans BoLm in presence of H218O relative to Brassinin; settings: tested as the 2H-labelled form
Plenodomus lingam [6] = assay: Activity of Leptosphaeria maculans BoLm in presence of PMSF reagent relative to control; in short: as §1
Plenodomus lingam [7] = assay: Activity of Leptosphaeria maculans BoLm in presence of BUT reagent relative to control; in short: as §1
Plenodomus lingam [8] = assay: Activity of Leptosphaeria maculans BoLm; in short: as §3
Plenodomus lingam [9] = assay: Ratio of kcat to Km for Leptosphaeria maculans BoLm; in short: as §3
Plenodomus lingam [10] = assay: Activity of Leptosphaeria maculans BoLm in presence of EDC reagent relative to control; in short: as §2
Plenodomus lingam [11] = assay: Activity of Leptosphaeria maculans BoLm relative to Brassinin; settings: tested as the 2H-labelled form
Plenodomus lingam [12] = assay: Selectivity ratio of compound to dideuterated brassinin for Leptosphaeria maculans BoLm activity
In short: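 Kinetic isotope effect = (kcat/Km)H / (kcat/Km)D. Purified BOLm at pH 8.2 with saturating PMS (1.0 mM), 20 °C, 20 min. Substrate was varied over 0.05–1.0 mM (brassinin series) or 0.05–2.8 mM (carbamate series), comparing natural-abundance and deuterated substrates. Product was quantified by HPLC. Four independent experiments.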

Plenodomus lingam [13] = assay: Activity of Leptosphaeria maculans BoLm in presence of IAA reagent relative to control; in short: as §1
Plenodomus lingam [14] = assay: Activity of Leptosphaeria maculans BoLm in presence of NAI reagent relative to control; in short: as §1
Plenodomus lingam [15] = assay: Activity of Leptosphaeria maculans BoLm at 0.05 to 2.8 mM
In short: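 Purified BOLm from 3-phenylindole-induced L. maculans BJ-125 cultures; substrate varied 0.05–2.8 mM with saturating PMS (1.0 mM) in 20 mM DEA pH 8.2, 1 mM DTT, 0.1% Triton X-100; 20 °C, 20 min; EtOAc extraction, HPLC-DAD quantitation of indole-3-carboxaldehyde against calibration curves; kcat, Km from saturation curves; four independent experiments.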

Plenodomus lingam [16] = assay: Ratio of kcat to Km for Leptosphaeria maculans BoLm to ratio of kcat to Km for Leptosphaeria maculans BoLm with the deuterated substrate; settings: tested as the 2H-labelled form
Plenodomus lingam [17] = assay: Inhibition of Leptosphaeria maculans BoLm assessed as conversion of brassinin to indole-3-carboxaldehyde at 0.30 mM
In short: (§4)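 Initial-velocity assays with purified BOLm: product added at fixed 0.30 or 0.60 mM, brassinin varied 0.05–0.30 mM at saturating PMS (1 mM); also PMS varied […] with brassinin fixed at 0.05, 0.10 or 0.15 mM; standard DEA pH 8.2 assay, HPLC quantitation.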

Plenodomus lingam [18] = assay: Antifungal activity against Leptosphaeria maculans isolate BJ 125 assessed as growth inhibition at 0.50 mM relative to control; type: functional; set-up: scale not given: the % may be the effect or the level left
In short: (§5)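 Mycelial growth inhibition of L. maculans isolate BJ 125 tested at 0.50, 0.25 and 0.12 mM; growth compared with control cultures grown without compound under otherwise identical conditions.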

Plenodomus lingam [19] = assay: Antifungal activity against Leptosphaeria maculans isolate BJ 125 assessed as growth inhibition; type: functional; set-up: scale not given: the % may be the effect or the level left; in short: as §5
Plenodomus lingam [20] = assay: Inhibition of Leptosphaeria maculans BoLm assessed as conversion of brassinin to indole-3-carboxaldehyde at 0.60 mM; in short: as §4

For `CSC(=S)NCc1c[nH]c2ccccc12`, the Activity (Plenodomus lingam [1]) was 103%, the Activity (Plenodomus lingam [2]) was 17% and the kcat (Plenodomus lingam [3]) was 0.95 s⁻¹. The kcat (Plenodomus lingam [3]; tested as the 2H-labelled form) was 0.28 s⁻¹, the Activity (Plenodomus lingam [4]) was 97% and the Activity (Plenodomus lingam [5]) was 23%. It also gave an Activity (Plenodomus lingam [6]) of 108%, an Activity (Plenodomus lingam [7]) of 95% and a Km (Plenodomus lingam [8]) of 96 µM. The Km (Plenodomus lingam [8]; tested as the 2H-labelled form) was 151 µM and 94 µM and 96 µM, the kcat (Plenodomus lingam [8]; tested as the 2H-labelled form) was 0.84 s⁻¹ and 0.47 s⁻¹ and the kcat/Km (Plenodomus lingam [9]) was 9900 M⁻¹ s⁻¹. The Activity (Plenodomus lingam [10]) was 38%, the Activity (Plenodomus lingam [11]) was 26% and the Ratio (Plenodomus lingam [12]) was 4. It also gave an Activity (Plenodomus lingam [13]) of 106% and an Activity (Plenodomus lingam [14]) of 111%.
`COC(=O)NCc1c[nH]c2ccccc12` showed a kcat (Plenodomus lingam [15]) of 5.62 s⁻¹, a kcat (Plenodomus lingam [15]; tested as the 2H-labelled form) of 1.15 s⁻¹ and a Km (Plenodomus lingam [8]) of 622 µM. It also gave a Km (Plenodomus lingam [8]; tested as the 2H-labelled form) of 501 µM, a Ratio (Plenodomus lingam [16]) of 3.9 and a kcat/Km (Plenodomus lingam [9]) of 9040 M⁻¹ s⁻¹. The kcat/Km (Plenodomus lingam [9]; tested as the 2H-labelled form) was 2300 M⁻¹ s⁻¹.
`O=Cc1c[nH]c2ccccc12` was tested, and the inhibition (Plenodomus lingam [17]) was “inactive”.
With `CSC(N)=S` the Activity (Plenodomus lingam [18]) was 18%, the Activity (Plenodomus lingam [19]) was 18% and the inhibition (Plenodomus lingam [20]) was “inactive”.

From ChEMBL document CHEMBL1671808, “Brassinin oxidase mediated transformation of the phytoalexin brassinin: structure of the elusive co-product, deuterium isotope effect and stereoselectivity” (2011)
